pIC50: −log10 of the molar value.
How the values were obtained:
HT-29 = test: Cytotoxicity against human HT-29 cells after 72 hrs; assay type: functional, cell-based; conditions: HT-29, 72 h
How it was run: (§1)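 KB, HT29, A549 and HL60 lines were sourced from ATCC, with Taxotere as the reference compound. IC50 is the concentration that reduced cell growth by 50%, reported as the mean of duplicate experiments.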

KB = test: Cytotoxicity against human KB cells after 72 hrs; assay type: functional, cell-based; how it was run: as §1
A549 = test: Cytotoxicity against human A549 cells after 72 hrs; assay type: functional, cell-based; conditions: A549, 72 h; how it was run: as §1
HL-60 = test: Cytotoxicity against human HL60 cells after 72 hrs; assay type: functional, cell-based; conditions: HL-60, 72 h; how it was run: as §1
K562 [1] = test: Cell cycle arrest in human K562 cells assessed as accumulation at G0/G1 phase at 4 uM after 24 hrs using propidium iodide staining by flow cytometry (reference value: 30.1%); assay type: functional
K562 [2] = test: Cell cycle arrest in human K562 cells assessed as accumulation at G2/M phase at 4 uM after 24 hrs using propidium iodide staining by flow cytometry (reference value: 12.1%); assay type: functional
K562 [3] = test: Cell cycle arrest in human K562 cells assessed as accumulation at S phase at 4 uM after 24 hrs using propidium iodide staining by flow cytometry (reference value: 56.7%); assay type: functional

Question: What does the source list for `CC(=O)O[C@@]12CO[C@@H]1C[C@H](O)[C@@]1(C)C(=O)[C@H](O)C3=C(C)[C@@H](OC(=O)[C@H](O)[C@@H](NC(=O)OC(C)(C)C)c4ccccc4)C[C@@](O)([C@@H](OC(=O)c4ccccc4)[C@H]21)C3(C)C` [DOCETAXEL]?
Answer: pIC50 (HT-29): 6.04; pIC50 (KB): 6.54; pIC50 (A549): 6.43; pIC50 (HL-60): 6.28

Question: What does the source list for `C=C1C(=O)[C@]23CC[C@@H](C(=C)C)[C@]4(C)CCC(=O)O[C@@]42C[C@H]1C[C@@H]3OC(C)=O` [CROTOBARIN]?
Answer: pIC50 (HT-29): 5.68; pIC50 (KB): 5.60; Activity (K562 [1]): 12.3%; pIC50 (A549): 6.10; pIC50 (HL-60): 6.25; Activity (K562 [2]): 56.5%; Activity (K562 [3]): 25.7%

Question: What does the source list for `C=C1C(=O)[C@@]23CC[C@@H]1C[C@@]21OC(=O)CC[C@@]1(C)[C@H](C(=C)C)CC3` [CROTOGOUDIN]?
Answer: pIC50 (HT-29): 5.72; pIC50 (KB): 5.82; Activity (K562 [1]): 22.2%; pIC50 (A549): 6.27; pIC50 (HL-60): 6.31; Activity (K562 [2]): 33.6%; Activity (K562 [3]): 31.8%
